In brackets after ≈: the same amount, converted by molar mass.
Columns and labels:
[1] = Mean half-life in Swiss albino male mice at 1 mg/kg per compound (administered iv in a mixture of 5 compounds to 3 mice) assessed by LCMS/MS.; format: ADME, organism-based; settings: mouse, in vivo
Method in brief: (§1)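 Male Swiss albino mice (~30 g), 3 per experiment, mostly dosed as mixtures of 5 compounds iv via the lateral tail vein. Vehicle: 10% DMSO/90% 50 mM Na2HPO4 with 0.5% Tween-80. Plasma stored at −20 °C and quantified by LC-MS after acetonitrile precipitation.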

[2] = Percentage of parent compound remaining after incubation for 90 minutes with cyropreserved mouse hepatocytes at a concentration of 1uM compound and […], determined by LCMS; format: ADME, tissue-based, Hepatocyte; settings: cryopreserved mouse hepatocytes, read-out: Stability
Method in brief: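 Compound was incubated at 1 µM final (2 µM working solution mixed 1:1 with hepatocyte suspension) in supplemented KHB pH 7.4. Conditions: 37 °C, 5% CO2, gentle mixing, duplicates. Reaction quenched with ice-cold acetonitrile containing standard; analysed by LC-MS/MS. % remaining = AUC at t / AUC at T0.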

[3] = Mean oral bioavailability in Swiss albino male mice at […] per compound (administered in a mixture of 5 compounds to 3 mice) assessed by LCMS/MS.; note: dose 2.5 mg/kg; format: ADME, organism-based; settings: mouse, in vivo
[4] = Mean observed clearance in Swiss albino male mice at 1 mg/kg per compound (administered iv in a mixture of 5 compounds to 3 mice) assessed by LCMS/MS.; format: ADME, organism-based; settings: male, Swiss albino, mouse, in vivo, read-out: Clearance (converted)
Method in brief: as §1, with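 “Tween-80. Blood sampled at 5, 15, 30 min and 1, 2, 4, 8, 24 h.” for “Tween-80.”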

[5] = Mean plasma concentration at 24h in Swiss albino male mice at […] per compound (administered orally in a mixture of 5 compounds to 3 mice) assessed by LCMS/MS.; format: ADME, organism-based; settings: mouse, po
[6] = Mean AUC inf in Swiss albino male mice at 1 mg/kg per compound (administered iv in a mixture of 5 compounds to 3 mice) assessed by LCMS/MS.; format: ADME, organism-based; settings: male, Swiss albino, mouse, in vivo
Method in brief: as §1, with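 “Tween-80. Blood sampled at 5, 15, 30 min and 1, 2, 4, 8, 24 h.” for “Tween-80.”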

[7] = test system: Schistosoma mansoni; test: Concentration required to kill 50% of 42 day old worms 5 days after drug treatment.; format: functional, organism-based; settings: Puerto Rican, 120 h
Method in brief: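 Adult S. mansoni were perfused from CD1 mice 6 weeks post-infection and washed. They were cultured 3 pairs per well in 1 mL DMEM with 2 mM glutamine, penicillin/streptomycin and 10% FCS […] at 37 °C, 5% CO2. Viability of individual worms was scored on day 5 (120 h).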

[8] = Mean plasma concentration at 4h in Swiss albino male mice at […] per compound (administered orally in a mixture of 5 compounds to 3 mice) assessed by LCMS/MS.; format: ADME, organism-based; settings: mouse, po
[9] = test system: Schistosoma mansoni; test: Concentration required to kill 50% of 21 day old worms 5 days after drug treatment.; format: functional, organism-based; settings: Puerto Rican, 120 h
Method in brief: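 Juvenile S. mansoni (Puerto Rican strain) were perfused from CD1 mice 3 weeks post-infection and washed. They were cultured 6–8 per well in 200 µL DMEM with 2 mM glutamine, penicillin/streptomycin and 10% FCS at 37 °C, 5% CO2. Viability of individual worms was scored on day 5 after dosing (120 h).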

[10] = Mean volume of distribution at steady state in Swiss albino male mice at 1 mg/kg per compound (administered iv in a mixture of 5 compounds to 3 mice) assessed by LCMS/MS.; format: ADME, organism-based; settings: mouse, in vivo, read-out: Volume; method in brief: as §1
[11] = Mean time to peak plasma concentration in Swiss albino male mice at […] per compound (administered orally in a mixture of 5 compounds to 3 mice) assessed by LCMS/MS.; format: ADME, organism-based; settings: mouse, po
[12] = Concentration required to kill 50% HepG2 cells as detected by MTT staining; format: toxicity, cell-based; settings: homo sapiens, read-out: TC50 (the source's name)
[13] = Solubility at 25 degC of compound (diluted from DMSO) in PBS at pH 7.4 determined after 24h (1h sonication, 22h shaking, 1h sonication) by LCMS/MS; format: physicochemical
[14] = Partition coefficient of compound between n-octanol and PBS (pH7.4); format: physicochemical; settings: octanol/water, pH 7.4
Method in brief: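 Shake-flask method using octanol and PBS pH 7.4, each pre-saturated with the other. Compound was shaken 2 h at 850 rpm, 25 °C, then the phases were separated by centrifugation and both layers diluted and analysed by LC-MS/MS. LogD = log(octanol AUC × relative dilution / buffer AUC).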

[15] = male, Swiss albino, read-out: Bioavailability

Structure (SMILES)	half-life [1] [min]	remaining at 1.5 h, 1 µM [2] [%]	bioavailability [3, 15] [%]	clearance [4] [mL/min/kg]	concentration at 24 h [5] [ng/mL]	AUC(0-inf) [6] [ng·h/mL]	EC50 [7] [µM]	concentration at 4 h [8] [ng/mL]	EC50 [9] [µM]	Vd [10] [L/kg]	Tmax [11] [min]	CC50 [12] [µM]	solubility kinetic at 24 h [13] [µM]	bioavailability [3] [%]	Lipophilicity [14]
CC(C)c1nc2cnc(-c3ccc(F)c(C(F)(F)F)c3)cn2c1-c1ccc2[nH]ncc2c1	479	41.3	81.8	5.83	60.5	1440	0.185	371	0.174	3.16	40	–	–	–	–
Fc1c(-c2c(C(F)(F)F)nc3cnc(-c4ccnc(C(F)(F)F)c4)cn23)ccc2[nH]ncc12	–	76.5	–	–	–	–	0.117	–	0.138	–	–	7	2.95 (≈ 1.38 µg/mL)	–	–
CC(C)c1nc2cnc(-c3cccc(C(F)(F)F)c3)cn2c1-c1c(F)cc(O)cc1F	–	30.2	–	–	–	–	< 0.0455	–	0.0937	–	–	7.5	0.951 (≈ 0.412 µg/mL)	–	–
Cc1nc2cnc(-c3ccc(F)c(C(F)(F)C(F)(F)F)c3)cn2c1-c1c(F)cc(O)cc1F	–	31.6	–	–	–	–	0.0195	–	0.0205	–	–	8.8	2.43 (≈ 1.15 µg/mL)	–	–
Fc1c(-c2c(C(F)(F)F)nc3cnc(-c4cccc(C(F)(F)F)c4)cn23)ccc2[nH]ncc12	–	69	–	–	–	–	0.0252	–	0.0415	–	–	–	–	–	–
Fc1ccc(-c2cn3c(-c4ccc5[nH]ncc5c4)c(C(F)(F)F)nc3cn2)cc1C(F)(F)F	1400	56.2	91.3	3.08	208	2730	0.329	322	0.35	6.69	100	–	–	–	–
Oc1cc(F)c(-c2c(C3CC3)nc3cnc(-c4ccc(F)c(C(F)(F)C(F)(F)F)c4)cn23)c(F)c1	–	54.3	–	–	–	–	0.0105	–	0.0239	–	–	9.4	3.14 (≈ 1.57 µg/mL)	–	–
Fc1ccc(-c2cn3c(-c4ccc5[nH]ncc5c4F)c(C(F)(F)F)nc3cn2)cc1C1CC1	169	–	135	31.5	6.53	270	0.012	131	0.0193	4.45	40.2	10.5	–	–	–
Fc1c(-c2c(C3CC3)nc3cnc(-c4cccc(S(F)(F)(F)(F)F)c4)cn23)ccc2[nH]ncc12	–	80.9	–	–	–	–	0.0207	–	0.0358	–	–	20.7	1.7 (≈ 0.842 µg/mL)	–	–
CC(C)c1cccc(-c2cn3c(-c4ccc5[nH]ncc5c4F)c(C(F)(F)F)nc3cn2)c1	–	16.7	–	–	–	–	0.0053	–	0.00518	–	–	12.9	–	–	–
CC(C)Oc1cc(-c2cn3c(-c4ccc5[nH]ncc5c4F)c(C(F)(F)F)nc3cn2)ccc1F	–	–	–	–	–	340	–	185	–	–	40.2	9.25	–	152	5.47 =
CC(C)c1nn2cnc(-c3ccc(F)c(C(F)(F)F)c3)cc2c1-c1c(F)cc(O)cc1F	–	42.2	14.3	25.2	0.01	342	0.0217	22.4	0.0269	1.77	20	8.9	6.55 (≈ 2.96 µg/mL)	–	–
CC(C)c1nc2cnc(-c3ccc(F)c(C(F)(F)F)c3)cn2c1-c1ccc(O)cc1Cl	–	20.3	–	–	–	–	0.102	–	0.127	–	–	–	–	–	–
Cc1nc2cnc(-c3cccc(C(F)(F)C(F)(F)F)c3)cn2c1-c1c(F)cc(O)cc1F	–	33.5	57.1	26.2	7	320	0.0339	55.8	0.0351	8.08	15	9.3	2.33 (≈ 1.06 µg/mL)	–	–
